Where “and” joins values, the source holds several entries; their conditions need not be identical. Equal values may be shown once. Read-outs that look alike come from different tables or passages of the source. Values belong to the compound of their own block, whether it stands above or below them.
Columns and labels:
A549 cells = assay: MTT toxicity in A549 cells with added BSA; format: cell-based, human; conditions: BSA 0.6 mM
Method in brief: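 MTT viability assay in human A549 alveolar adenocarcinoma cells with added BSA (0.6 mM). Test compounds were tested under non-illuminated and illuminated conditions. Percent viability was plotted against concentration. IC50 was fitted by four-parameter nonlinear regression, only where viability fell by at least 50%.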

TNF-α [1] = assay: Suppression of LPS-induced TNF-α production in RAW 264.7 cells; format: cell-based, murine; conditions: BSA 0.6 mM; for effect on TNF-α: LPS 1 μg/mL
Method in brief: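 RAW 264.7 murine macrophages with added BSA (0.6 mM) and test compound, kept either illuminated or dark. Plates were then treated with LPS (1 μg/mL final) for 1 h. TNF-α in each well's supernatant was measured by commercial ELISA. Means ± SEM from three independent experiments. Two-way ANOVA with Tukey post hoc tests against the LPS control and illuminated versus dark.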

bovine serum albumin [2] = target: T1, bovine serum albumin (Bos taurus, UniProt P02769); assay: Bovine serum albumin binding by tryptophan fluorescence quenching
T1 sequence (P02769 25-607): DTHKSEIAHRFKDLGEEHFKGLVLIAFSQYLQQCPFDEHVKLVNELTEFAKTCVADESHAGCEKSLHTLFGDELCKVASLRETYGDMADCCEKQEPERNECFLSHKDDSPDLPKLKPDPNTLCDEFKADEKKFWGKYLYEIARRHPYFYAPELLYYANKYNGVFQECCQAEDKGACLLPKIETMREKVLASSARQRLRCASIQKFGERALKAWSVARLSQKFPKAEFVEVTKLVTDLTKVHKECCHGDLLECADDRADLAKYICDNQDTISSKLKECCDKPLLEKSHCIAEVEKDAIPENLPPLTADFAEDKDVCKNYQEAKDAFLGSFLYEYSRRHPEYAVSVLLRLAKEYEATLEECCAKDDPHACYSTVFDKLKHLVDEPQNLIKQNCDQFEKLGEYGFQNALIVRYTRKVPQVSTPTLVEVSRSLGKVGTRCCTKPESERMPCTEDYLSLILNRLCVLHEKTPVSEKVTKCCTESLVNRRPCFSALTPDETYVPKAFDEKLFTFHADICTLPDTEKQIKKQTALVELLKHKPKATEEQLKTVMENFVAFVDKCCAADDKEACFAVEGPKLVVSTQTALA

[3] = system: RAW 264.7 murine macrophage cells; assay: MTT cytotoxicity in RAW 264.7 cells with added BSA; format: cell-based
Method in brief: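 MTT viability assay in murine RAW 264.7 macrophages with added bovine serum albumin. Test compounds were screened under both non-illuminated and illuminated conditions.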

HUVECs = assay: MTT cytotoxicity in normal human cells; format: cell-based; conditions: up to 100 μM
TNF-α [4] = conditions: RAW 264.7 murine macrophages; cited from earlier work
bovine serum albumin [5] = target: T1, bovine serum albumin; conditions: 22 °C, cited from earlier work
[6] = read-out: IC50 A549, non-illuminated
[7] = read-out: IC50 RAW 264.7, non-illuminated

- KSV (binding constant with BSA) (bovine serum albumin [2]; 22 °C, 4% DMSO:Tris buffer pH 7.4, 0.1 M NaCl): 2.9e+06 M⁻¹
- Ka (ibuprofen) (bovine serum albumin [2]; 22 °C, in the presence of ibuprofen (Site II)): 980000 M⁻¹
- Ka (warfarin) (bovine serum albumin [2]; 22 °C, in the presence of warfarin (Site I)): 610000 M⁻¹
- fold stronger binding to BSA than Flav-1 (bovine serum albumin [2]; relative to Flav-1): approximately 900 fold
Compound: 3-hydroxybenzo[g]quinolone [Compound 1]
- IC50 (A549 cells; [6]): > 100 µM
- TNF-α level (TNF-α [1]; 80 nM, illuminated (blue LED array, 1 hr), LPS 1 μg/mL 1 h): almost completely suppressed
- effect on TNF-α (TNF-α [1]; non-illuminated): dose-dependent decrease
- IC50 [3, 7]: 40.2 ± 1.44 µM
- cell viability (HUVECs): greater than 50%

Compound: NCC(=O)O.[C-]#[O+].[C-]#[O+].[C-]#[O+].[Cl][Ru] [CORM-3]
- concentration at which effects on TNF-α expression start (TNF-α [4]): 10 µM

Compound: O=C(Nc1cc2ccccc2cc1C(=O)O)c1ccccc1 [Compound 3, 3-(benzoylamino)-2-naphthalenecarboxylic acid]
- IC50 (A549 cells; Homo sapiens, A549, read-out: IC50 A549, non-illuminated): > 100 µM
- IC50 (A549 cells; [6]): > 100 µM
- IC50 A549 (illuminated) (A549 cells; visible light illumination (in situ CO release)): non-toxic
- effect on TNF-α (TNF-α [1]; illuminated): lack of any effect
- IC50 ([3]; Mus musculus, RAW264.7, read-out: IC50 RAW 264.7, non-illuminated): > 100 µM
- IC50 [3, 7]: > 100 µM

Compound: O=c1c(O)c(-c2ccccc2)oc2cc3ccccc3cc12 [Flav-1, 3-hydroxybenzo[g]flavone, reference compound]
- IC50 (A549 cells; [6]): 82 µM and 81.9 µM
- Ka (ibuprofen) (bovine serum albumin [5]; in the presence of ibuprofen): 2600 M⁻¹
- Ka (warfarin) (bovine serum albumin [5]; in the presence of warfarin): 360 M⁻¹
- IC50 RAW 264.7 ([3]; non-illuminated): nontoxic
- IC50 [3, 7]: > 100 µM
- cell viability (HUVECs): greater than 50%

Compound: BSA-Ru(CO)2 conjugate: adduct formed by albumin binding of CORM-3
- concentration at which effects on TNF-α expression start (TNF-α [4]): 4.5 µM

Source: PMC6336391 (Journal of the American Chemical Society, 2018)
